Experimental findings from ChEMBL document CHEMBL3745654, “N-Alkylated arylsulfonamides of (aryloxy)ethyl piperidines: 5-HT(7) receptor selectivity versus multireceptor profile” (Bioorg Med Chem, 2016) are described below.

Series [1] deals with 5-hydroxytryptamine receptor 7 (Homo sapiens, UniProt P34969). Kind of series: Displacement of [3H]-5-CT from human 5-HT7B receptor expressed in HEK293 cells incubated for 1 hr. Type of series: cell-based. A digest of the protocol: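 Membranes from HEK293 cells stably expressing human 5-HT7b receptor, with [3H]-5-CT (39.2 Ci/mmol). Buffer: 50 mM Tris-HCl, 4 mM MgCl2, pargyline, 0.1% ascorbate. Incubation 1 h at 37 °C, then rapid filtration and counting of filter radioactivity. Non-specific binding defined with 5-HT. Triplicates at 7–8 concentrations (10^-11 to 10^-4 M). Ki by Cheng–Prusoff.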
In general terms: Loss of bound radioactivity is the signal in a displacement assay; it reports binding, not function.

Series [2] addresses T1, Adrenergic receptor alpha-1 (Rattus norvegicus, UniProt P15823+P23944+P43140).
T1 sequence (P15823 whole entry): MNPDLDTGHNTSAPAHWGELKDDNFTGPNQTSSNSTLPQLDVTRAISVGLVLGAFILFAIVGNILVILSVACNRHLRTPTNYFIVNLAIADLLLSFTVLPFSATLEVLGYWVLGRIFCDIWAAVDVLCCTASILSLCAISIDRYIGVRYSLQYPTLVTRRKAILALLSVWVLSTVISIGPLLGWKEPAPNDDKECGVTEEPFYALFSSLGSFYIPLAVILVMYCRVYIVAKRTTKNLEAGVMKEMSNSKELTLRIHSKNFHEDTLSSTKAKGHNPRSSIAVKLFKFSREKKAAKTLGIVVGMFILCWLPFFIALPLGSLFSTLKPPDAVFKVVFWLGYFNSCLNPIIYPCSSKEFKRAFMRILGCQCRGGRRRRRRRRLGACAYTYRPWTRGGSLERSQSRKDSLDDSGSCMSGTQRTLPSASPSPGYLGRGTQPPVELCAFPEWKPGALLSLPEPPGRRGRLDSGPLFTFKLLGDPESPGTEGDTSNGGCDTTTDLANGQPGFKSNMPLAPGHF
T1 sequence (P23944 whole entry): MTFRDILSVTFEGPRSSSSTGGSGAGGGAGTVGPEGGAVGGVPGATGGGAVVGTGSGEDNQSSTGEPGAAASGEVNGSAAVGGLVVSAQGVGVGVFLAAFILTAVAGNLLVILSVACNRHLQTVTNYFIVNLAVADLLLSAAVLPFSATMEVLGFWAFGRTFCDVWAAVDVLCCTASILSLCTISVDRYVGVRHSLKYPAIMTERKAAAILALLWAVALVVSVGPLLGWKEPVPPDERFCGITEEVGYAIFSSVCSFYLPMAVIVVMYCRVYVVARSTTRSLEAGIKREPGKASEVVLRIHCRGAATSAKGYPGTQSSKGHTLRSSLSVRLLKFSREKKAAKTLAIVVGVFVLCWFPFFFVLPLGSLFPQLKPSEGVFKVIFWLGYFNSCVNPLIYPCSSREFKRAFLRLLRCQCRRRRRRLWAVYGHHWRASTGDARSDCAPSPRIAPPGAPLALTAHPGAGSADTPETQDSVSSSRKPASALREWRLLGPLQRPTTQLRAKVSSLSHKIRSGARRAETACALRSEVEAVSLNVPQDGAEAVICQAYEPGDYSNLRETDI
T1 sequence (P43140 whole entry): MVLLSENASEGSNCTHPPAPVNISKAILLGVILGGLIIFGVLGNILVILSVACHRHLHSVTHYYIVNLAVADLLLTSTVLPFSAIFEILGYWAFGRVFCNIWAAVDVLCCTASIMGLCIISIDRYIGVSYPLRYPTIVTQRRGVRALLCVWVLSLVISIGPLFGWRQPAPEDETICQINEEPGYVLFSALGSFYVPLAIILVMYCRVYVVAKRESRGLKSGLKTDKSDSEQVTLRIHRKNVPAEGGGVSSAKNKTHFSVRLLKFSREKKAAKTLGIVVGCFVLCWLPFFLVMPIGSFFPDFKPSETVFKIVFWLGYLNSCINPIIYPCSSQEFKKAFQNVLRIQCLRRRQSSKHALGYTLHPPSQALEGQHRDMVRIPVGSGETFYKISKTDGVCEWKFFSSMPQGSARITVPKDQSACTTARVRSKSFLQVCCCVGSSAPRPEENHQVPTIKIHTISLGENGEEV
The experiment in a line: Displacement of [3H]-Prazosin form rat cerebral cortex alpha-1 adrenergic receptor after 60 mins by scintillation counting method. Type of series: tissue-based. In outline: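 Rat cerebral cortex membranes incubated with [3H]-prazosin (22 Ci/mmol; 0.6 nM). Compound tested at seven or eight concentrations (1 nM upward). Ki calculated by Cheng–Prusoff.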

Series [3] can be described thus: Drug metabolism in mouse liver microsomes assessed as retention time of hydroxylated metabolite at 20 uM at pH 7.4 incubated for 15 mins by UPLC/MS analysis in presence of NADPH. It is filed as ADME. The following applies: pH 7.4, 0.25 h. In outline: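 Compound (20 µM) incubated with mouse liver microsomes (0.2 mg/ml) in 100 mM potassium phosphate, pH 7.4, 37 °C. Reaction started with NADPH-regenerating system; blank without NADPH run in parallel. Sampling at 5, 15, 30 and 60 min (some to 120 min), in duplicate. Levallorphan internal standard; UPLC/MS quantitation. t1/2 from ln % remaining vs time.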
On the technique in general: Liver microsomes are a subcellular fraction often used to study metabolism.

In series [4] the target is T2, D(2) dopamine receptor (Homo sapiens, UniProt P14416). The experiment in a line: Displacement of [3H]-Raclopride from human dopamine D2L receptor expressed in HEK293 cells incubated for 1 hr. Type of series: cell-based. A digest of the protocol: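 Membranes from HEK293 cells stably expressing human D2L receptor, with [3H]-raclopride (74.4 Ci/mmol). Buffer: Tris-HCl, EDTA, MgCl2, 120 mM NaCl, 5 mM KCl, 1.5 mM CaCl2, ascorbate. Incubation 1 h at 37 °C, then filtration. Non-specific binding defined with (+)butaclamol. Triplicates at 7–8 concentrations (10^-11 to 10^-4 M). Ki by Cheng–Prusoff.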

A further series concerns Rattus norvegicus. The experiment in a line: Pro-cognitive effect in ip dosed Sprague-Dawley rat assessed as amelioration of PCP-induced memory deficit dosed 1 hr and 15 mins before familiarization phase by novel object recognition test. Type of series: functional. The following applies: for minimal effective dose: read-out: MED. A digest of the protocol:
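Male Sprague–Dawley rats (~250 g), 7–12 per group, PCP-induced deficit model. Compounds ip 1 h and 15 min before T1. Day 1: 5-min arena habituation. Day 2: two 3-min trials 1 h apart, with two identical objects, then one replaced by a novel object. Exploration and distance video-tracked; discrimination index computed; ANOVA with Newman–Keuls.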

The test system of series [5] is Mus musculus. Kind of series: Toxicity in Swiss albino mouse assessed as effect on spontaneous locomotor activity at 1.25 mg/kg, ip dosed 60 mins before test measured after 2 to 6 mins. Type of series: organism-based. The following applies: in vivo.
Series [6] deals with Mus musculus. The experiment in a line: Antidepressant-like activity in ip dosed Swiss albino mouse assessed as reduction in immobility time dosed 60 mins before test measured after 6 mins by forced swim test. Type of series: functional. The following applies: read-out: MED. A digest of the protocol: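 Male Swiss albino mice (22–26 g), 7–12 per dose. Compounds dissolved in distilled water and given ip 60 min before test. Each mouse placed for 6 min in a glass cylinder with 10 cm of water at 23–25 °C. Immobility (floating with minimal movement) scored over the last 4 min by a blinded observer. One-way ANOVA with Bonferroni.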

Series [7] deals with T2, D(2) dopamine receptor. Kind of series: Antagonist activity at human dopamine D2L receptor expressed in HEK293 cells assessed as inhibition of dopamine-induced cAMP level at 1 uM. Type of series: functional, cell-based. A digest of the protocol:
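Cellular functional cAMP antagonist assay in HEK293 cells, run externally. Inhibition of control agonist response (dopamine 30 nM) measured with compound at 10^-6 M.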
Background: Cyclic AMP is a second messenger, typically raised through Gs and lowered through Gi signalling.

Sequence of 5-hydroxytryptamine receptor 7 (P34969 whole entry): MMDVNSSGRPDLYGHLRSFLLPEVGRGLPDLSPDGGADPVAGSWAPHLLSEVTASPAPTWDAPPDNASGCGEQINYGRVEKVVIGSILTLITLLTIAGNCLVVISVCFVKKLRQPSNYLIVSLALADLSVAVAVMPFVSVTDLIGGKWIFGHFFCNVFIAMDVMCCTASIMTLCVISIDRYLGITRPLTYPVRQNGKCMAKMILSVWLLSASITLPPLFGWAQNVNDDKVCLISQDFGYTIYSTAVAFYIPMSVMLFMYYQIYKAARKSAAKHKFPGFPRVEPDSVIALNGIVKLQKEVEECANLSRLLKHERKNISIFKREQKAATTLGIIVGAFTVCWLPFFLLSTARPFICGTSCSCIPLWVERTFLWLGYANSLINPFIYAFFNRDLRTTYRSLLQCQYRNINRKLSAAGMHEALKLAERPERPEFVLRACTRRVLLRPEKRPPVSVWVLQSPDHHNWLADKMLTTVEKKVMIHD
T2 sequence (P14416 whole entry): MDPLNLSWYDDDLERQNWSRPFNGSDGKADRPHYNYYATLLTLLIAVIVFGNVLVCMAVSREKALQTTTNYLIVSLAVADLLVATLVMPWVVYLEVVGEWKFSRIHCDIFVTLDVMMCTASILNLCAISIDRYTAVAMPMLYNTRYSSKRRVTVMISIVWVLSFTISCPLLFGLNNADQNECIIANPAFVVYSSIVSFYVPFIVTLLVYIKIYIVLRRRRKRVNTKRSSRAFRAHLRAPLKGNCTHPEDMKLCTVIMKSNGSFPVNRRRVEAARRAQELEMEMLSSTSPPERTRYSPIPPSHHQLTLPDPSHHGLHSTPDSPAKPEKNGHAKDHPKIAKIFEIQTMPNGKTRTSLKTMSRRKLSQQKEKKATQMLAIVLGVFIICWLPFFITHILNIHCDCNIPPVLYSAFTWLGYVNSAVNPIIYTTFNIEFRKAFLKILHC

What is called Ki is the equilibrium dissociation constant of an inhibitor or competing ligand from its target. A higher Ki goes with weaker binding. Turning to `CN(C1CCN(CCOc2ccccc2C(C)(C)C)CC1)S(=O)(=O)c1cnn(C)c1`, the Ki is 58 nM in series [1], over 300 nM in series [2] and 280 nM on D(2) dopamine receptor [4]. Also, the Retention_time in series [3] stood at 4.09 min.
Usually inhibition stands for the percentage by which the read-out fell short of the control. Regarding `Cn1cc(S(=O)(=O)N(CC2CC2)C2CCN(CCOc3ccccc3-c3ccccc3)CC2)cn1`, the results for the Activity entry in the series with Rattus norvegicus and in the series with Mus musculus [5] were “Dose-dependent effect” and “Non-toxic”, respectively. Also, the values for the minimal effective dose in the series with Rattus norvegicus and in the series with Mus musculus [6] were 1 mg/kg and 1.25 mg/kg, respectively. Besides, the inhibition at D(2) dopamine receptor [7] came to 94%. The Ki is 10 nM in series [1], over 300 nM in series [2] and 16 nM on D(2) dopamine receptor [4].
For `CN(C1CCN(CCOc2ccccc2-c2ccccc2)CC1)S(=O)(=O)c1cnn(C)c1`, at D(2) dopamine receptor [7], the inhibition amounted to 93%. Moreover, the Ki in series [1] is 7 nM; in series [2], over 300 nM; at D(2) dopamine receptor [4] it was 35 nM.
For `Cn1cc(S(=O)(=O)N(CC2CC2)C2CCN(CCOc3ccccc3C(C)(C)C)CC2)cn1`, the values for the Activity result in the series with Rattus norvegicus and in the series with Mus musculus [5] were “Dose-dependent effect” and “Non-toxic”, respectively. In addition, the values for the minimal effective dose in the series on Rattus norvegicus and in the series on Mus musculus [6] were 1 mg/kg and 1.25 mg/kg, respectively. The results for the Ki (in series [1]; in series [2]; at D(2) dopamine receptor [4]) were 49 nM, over 300 nM and 230 nM, respectively. Further, in series [3], the Retention_time turned out to be 4.72 min.
